Test results: ChEMBL document CHEMBL4699617, “Rational Design of Right-Handed Heterogeneous Peptidomimetics as Inhibitors of Protein-Protein Interactions” (J Med Chem, 2020)
The source made the active and inactive calls. The calls are words filed in the database; no cut-off is given here.

How the values were obtained:
[1] = target: T1, E3 ubiquitin-protein ligase Mdm2 (Homo sapiens, UniProt Q00987); assay: Inhibition of MDM2 in human U2OS cells assessed as increase in p21 expression at 30 uM incubated for 16 hrs by Western blot analysis; assay type: cell-based
Summary of the method: (§1)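 U2OS osteosarcoma cells carrying endogenous wild-type p53, treated at 30 μM for 16 h. Cells lysed in Tris-HCl pH 8.0/150 mM NaCl/0.5% NP-40 with PMSF and protease inhibitors, spun 14,000g, 10 min, 4 °C. Supernatant boiled in Laemmli buffer, run on SDS-PAGE and immunoblotted for p53 pathway markers.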
Target sequence in this assay (Q00987 whole entry, looked up): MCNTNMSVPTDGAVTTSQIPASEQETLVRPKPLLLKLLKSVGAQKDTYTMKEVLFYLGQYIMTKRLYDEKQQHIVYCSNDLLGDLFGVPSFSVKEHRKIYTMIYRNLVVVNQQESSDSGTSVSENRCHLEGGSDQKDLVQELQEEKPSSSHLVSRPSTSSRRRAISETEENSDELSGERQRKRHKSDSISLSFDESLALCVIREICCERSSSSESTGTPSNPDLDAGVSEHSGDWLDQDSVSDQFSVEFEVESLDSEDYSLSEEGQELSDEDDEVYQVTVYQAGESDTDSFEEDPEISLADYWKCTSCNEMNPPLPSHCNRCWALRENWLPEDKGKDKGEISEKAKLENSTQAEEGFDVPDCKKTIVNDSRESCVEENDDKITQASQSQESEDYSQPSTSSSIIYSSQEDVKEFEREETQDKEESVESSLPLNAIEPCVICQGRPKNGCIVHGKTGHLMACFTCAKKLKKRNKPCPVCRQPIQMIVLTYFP

[2] = target: T1, E3 ubiquitin-protein ligase Mdm2; assay: Inhibition of MDM2 in human U2OS cells assessed as increase in p53 expression at 30 uM incubated for 16 hrs by Western blot analysis; assay type: cell-based; summary of the method: as §1
Target sequence in this assay (Q00987 whole entry, looked up): as above

[3] = target: T1, E3 ubiquitin-protein ligase Mdm2; assay: Inhibition of MDM2 in human U2OS cells assessed as increase in MDM2 expression at 30 uM incubated for 16 hrs by Western blot analysis; assay type: cell-based; summary of the method: as §1
Target sequence in this assay (Q00987 whole entry, looked up): as above

[4] = target: T1, E3 ubiquitin-protein ligase Mdm2; assay: Binding affinity to human recombinant MDM2 (1 to 150 residue) expressed in Escherichia coli using presence of FITC-labelled compound by fluorescence polarization assay
Target sequence in this assay (Q00987 whole entry): as the sequence (Q00987 whole entry, looked up) above

Compound | p21 expression increase (active/inactive call) [1] | p53 expression increase (activity call) [2] | Increase in MDM2 expression (active/inactive) [3] | IC50 [4]
CC(=O)N[C@H](C(=O)N[C@@H](Cc1c[nH]c2ccccc12)CN(CC(=O)N[C@H]1CCC(=O)NCCCC[C@@H](CN(CC(=O)N[C@@H](CC(C)C)C(=O)N[C@@H](CO)CN(CC(=O)N[C@@H](C)C(N)=O)S(C)(=O)=O)S(=O)(=O)CC(C)C)NC(=O)[C@H](C)NC(=O)CN(S(=O)(=O)c2ccc3ccccc3c2)C[C@H](Cc2ccc(O)cc2)NC1=O)S(C)(=O)=O)[C@@H](C)O | Active | Active | Active | –
CC(C)C[C@H](NC(=O)CN(C[C@@H]1CCCCNC(=O)CC[C@H](NC(=O)CN(C[C@H](Cc2ccccc2)NC(=O)[C@@H](NC(=O)CCc2ccccc2)[C@@H](C)O)S(C)(=O)=O)C(=O)N[C@@H](Cc2ccc(O)cc2)CN(S(=O)(=O)c2ccc3ccccc3c2)CC(=O)N[C@@H](C)C(=O)N1)S(=O)(=O)CC(C)C)C(=O)N[C@@H](CO)CN(CC(=O)N[C@@H](C)C(N)=O)S(C)(=O)=O | Active | Active | Active | 9.4 µM
CC(=O)N[C@H](C(=O)N[C@@H](Cc1ccccc1)CN(CC(=O)N[C@H]1CCC(=O)NCCCC[C@@H](CN(CC(=O)N[C@@H](CC(C)C)C(=O)N[C@@H](CO)CN(CC(=O)N[C@@H](C)C(N)=O)S(C)(=O)=O)S(C)(=O)=O)NC(=O)[C@H](C)NC(=O)CN(S(=O)(=O)c2ccc3ccccc3c2)C[C@H](Cc2ccc(O)cc2)NC1=O)S(C)(=O)=O)[C@@H](C)O | Active | Active | Active | 9 µM
CC(=O)N[C@H](C(=O)N[C@@H](Cc1ccccc1)CN(CC(=O)N[C@H]1CCC(=O)NCCCC[C@@H](CN(CC(=O)N[C@@H](CC(C)C)C(=O)N[C@@H](CO)CN(CC(=O)N[C@@H](C)C(N)=O)S(C)(=O)=O)S(=O)(=O)CC(C)C)NC(=O)[C@H](C)NC(=O)CN(S(=O)(=O)c2ccc3ccccc3c2)C[C@H](Cc2ccc(O)cc2)NC1=O)S(C)(=O)=O)[C@@H](C)O | Active | Active | Active | 11.7 µM
